How the values were obtained:
[1] = Oral bioavailability in CD rat at 3 mg/kg; format: ADME, organism-based; settings: in vivo
Outline: (§1)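 Male CD rats cannulated in the femoral and jugular veins, n = 3, crossover design. Day 1: 1 h iv infusion at 1 mg/kg (0.2 mg/mL in ≤5% DMSO/≥95% 10% Kleptose in saline, 5 mL/kg/h). Day 2: oral gavage at 3 mg/kg (0.6 mg/mL in 1% methylcellulose, 5 mL/kg). Blood assayed by LC–MS/MS after acetonitrile precipitation.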

[2] = Lipophilicity, log D of the compound at pH 7.4; format: physicochemical; settings: buffer
CYP1A1 [3] = test: Induction of CYP1A1 mRNA expression in Sprague-Dawley rat hepatic microsomes at 30 mg/kg, po QD for 4 days relative to control; format: ADME, organism-based, Liver; settings: read-out: FC
Outline: (§2)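 Male CD rats (226–325 g, n = 3) were dosed by oral gavage once daily for 4 days as a 1% w/v aqueous methylcellulose suspension (3–6 mg/mL, 5 mL/kg). At the end of the study, a left lateral liver lobe section was placed in RNALater and homogenised in TRIzol. RNA was purified, DNase-treated and converted to cDNA, and Cyp1a1 was read on low-density TaqMan arrays.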

CYP1A2 [4] = test: Induction of CYP1A2 mRNA expression in Sprague-Dawley rat hepatic microsomes at 30 mg/kg, po QD for 4 days relative to control; format: ADME, organism-based, Liver; settings: read-out: FC
[5] = Cmax in Sprague-Dawley rat at 30 mg/kg, po QD measured on day 1; format: ADME, organism-based; design: dose 30 mg/kg, route oral; settings: in vivo
Outline: (§3)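 Male CD rats (226−325 g), n = 3, given the compound once daily by oral gavage for 4 days. Vehicle was 1% (w/v) methylcellulose aq suspension at 3−6 mg/mL, dosed at 5 mL/kg (target 15−30 mg/kg). Tail vein blood was taken on days 1 and 4 up to 24 h postdose. Blood was diluted 1:1 with water, extracted by acetonitrile protein precipitation and analysed by LC−MS/MS against calibration standards in diluted blood.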

[6] = Cmax in Sprague-Dawley rat at 30 mg/kg, po QD measured on day 4; format: ADME, organism-based; design: dose 30 mg/kg, route oral; settings: in vivo; outline: as §3
[7] = AUC in Sprague-Dawley rat at 30 mg/kg, po QD measured on day 1; format: ADME, organism-based; settings: in vivo; outline: as §3
[8] = AUC in Sprague-Dawley rat at 30 mg/kg, po QD measured on day 4; format: ADME, organism-based; settings: in vivo; outline: as §3
Rattus norvegicus [9] = test: Dose normalized AUC in Sprague-Dawley rat at 30 mg/kg, po QD measured on day 1; format: ADME, organism-based; settings: in vivo; outline: as §3
Rattus norvegicus [10] = test: Dose normalized AUC in Sprague-Dawley rat at 30 mg/kg, po QD measured on day 4; format: ADME, organism-based; settings: in vivo; outline: as §3
[11] = Dissociation constant, pKa of the compound; format: physicochemical
CYP1A1 [12] = test: Induction of CYP1A1 mRNA expression in Sprague-Dawley rat hepatic microsomes at 19 mg/kg, po QD for 4 days relative to control; format: ADME, organism-based, Liver; settings: read-out: FC; outline: as §2
CYP1A2 [13] = test: Induction of CYP1A2 mRNA expression in Sprague-Dawley rat hepatic microsomes at 19 mg/kg, po QD for 4 days relative to control; format: ADME, organism-based, Liver; settings: read-out: FC
[14] = Cmax in Sprague-Dawley rat at 19 mg/kg, po QD measured on day 1; format: ADME, organism-based; design: dose 19 mg/kg, route oral; settings: in vivo; outline: as §3
[15] = Cmax in Sprague-Dawley rat at 19 mg/kg, po QD measured on day 4; format: ADME, organism-based; design: dose 19 mg/kg, route oral; settings: in vivo; outline: as §3
[16] = AUC in Sprague-Dawley rat at 19 mg/kg, po QD measured on day 1; format: ADME, organism-based; settings: in vivo; outline: as §3
[17] = AUC in Sprague-Dawley rat at 19 mg/kg, po QD measured on day 4; format: ADME, organism-based; settings: in vivo; outline: as §3
Rattus norvegicus [18] = test: Dose normalized AUC in Sprague-Dawley rat at 19 mg/kg, po QD measured on day 1; format: ADME, organism-based; settings: in vivo; outline: as §3
Rattus norvegicus [19] = test: Dose normalized AUC in Sprague-Dawley rat at 19 mg/kg, po QD measured on day 4; format: ADME, organism-based; settings: in vivo; outline: as §3
[20] = Half life in CD rat at 1 mg/kg, iv; format: ADME, organism-based; settings: in vivo
Outline: (§4)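 Male CD rats carried femoral vein (dosing) and jugular vein (sampling) cannulae and recovered at least 2 days. They received a 1 h iv infusion at 5 mL kg−1 h−1, target 1 mg/kg, at 0.2 mg/mL in DMSO/10% Kleptose in saline (≤5%:≥95%). pH was adjusted to 8.0 if needed and the solution filtered. Definitive studies used n = 3 in crossover; others used single animals.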

[21] = Volume of distribution at steady state in CD rat at 1 mg/kg, iv; format: ADME, organism-based; settings: in vivo, read-out: Vdss; outline: as §1
[22] = Blood clearance in CD rat at 1 mg/kg, iv; format: ADME, organism-based; outline: as §4
CYP1A1 [23] = test: Induction of CYP1A1 mRNA expression in Sprague-Dawley rat hepatic microsomes at 24 mg/kg, po QD for 4 days relative to control; format: ADME, organism-based, Liver; settings: read-out: FC; outline: as §2
CYP1A2 [24] = test: Induction of CYP1A2 mRNA expression in Sprague-Dawley rat hepatic microsomes at 24 mg/kg, po QD for 4 days relative to control; format: ADME, organism-based, Liver; settings: read-out: FC
[25] = Cmax in Sprague-Dawley rat at 24 mg/kg, po QD measured on day 1; format: ADME, organism-based; design: dose 24 mg/kg, route oral; settings: in vivo; outline: as §3
[26] = Cmax in Sprague-Dawley rat at 24 mg/kg, po QD measured on day 4; format: ADME, organism-based; design: dose 24 mg/kg, route oral; settings: in vivo; outline: as §3
[27] = AUC in Sprague-Dawley rat at 24 mg/kg, po QD measured on day 1; format: ADME, organism-based; settings: in vivo; outline: as §3
[28] = AUC in Sprague-Dawley rat at 24 mg/kg, po QD measured on day 4; format: ADME, organism-based; settings: in vivo; outline: as §3
Rattus norvegicus [29] = test: Dose normalized AUC in Sprague-Dawley rat at 24 mg/kg, po QD measured on day 1; format: ADME, organism-based; settings: in vivo; outline: as §3
Rattus norvegicus [30] = test: Dose normalized AUC in Sprague-Dawley rat at 24 mg/kg, po QD measured on day 4; format: ADME, organism-based; settings: in vivo; outline: as §3
CYP1A1 [31] = test: Induction of CYP1A1 mRNA expression in Sprague-Dawley rat hepatic microsomes at 25 mg/kg, po QD for 4 days relative to control; format: ADME, organism-based, Liver; settings: read-out: FC; outline: as §2
CYP1A2 [32] = test: Induction of CYP1A2 mRNA expression in Sprague-Dawley rat hepatic microsomes at 25 mg/kg, po QD for 4 days relative to control; format: ADME, organism-based, Liver; settings: read-out: FC
[33] = Cmax in Sprague-Dawley rat at 25 mg/kg, po QD measured on day 1; format: ADME, organism-based; design: dose 25 mg/kg, route oral; settings: in vivo; outline: as §3
[34] = Cmax in Sprague-Dawley rat at 25 mg/kg, po QD measured on day 4; format: ADME, organism-based; design: dose 25 mg/kg, route oral; settings: in vivo; outline: as §3
[35] = AUC in Sprague-Dawley rat at 25 mg/kg, po QD measured on day 1; format: ADME, organism-based; settings: in vivo; outline: as §3
[36] = AUC in Sprague-Dawley rat at 25 mg/kg, po QD measured on day 4; format: ADME, organism-based; settings: in vivo; outline: as §3
Rattus norvegicus [37] = test: Dose normalized AUC in Sprague-Dawley rat at 25 mg/kg, po QD measured on day 1; format: ADME, organism-based; settings: in vivo; outline: as §3
Rattus norvegicus [38] = test: Dose normalized AUC in Sprague-Dawley rat at 25 mg/kg, po QD measured on day 4; format: ADME, organism-based; settings: in vivo; outline: as §3

SMILES | bioavailability [1] | logD [2] | pKa [11] | fold induction at 96 h (CYP1A1 [12]) | fold induction at 96 h (CYP1A2 [13]) | Cmax [14] | Cmax [15] | AUC [16] | AUC [17] | AUC/dose (Rattus norvegicus [18]) | AUC/dose (Rattus norvegicus [19]) | half-life [20] | Vd [21] | clearance [22] | fold induction at 96 h (CYP1A1 [23]) | fold induction at 96 h (CYP1A2 [24]) | Cmax [25] | Cmax [26] | AUC [27] | AUC [28] | further results
CC(C)Oc1ccc(-c2nc(-c3ccc4c(c3)CCN(C(CO)CO)CC4)no2)cc1C#N | 68% | 2.78 | – | – | – | – | – | – | – | – | – | – | – | – | – | – | – | – | – | – | fold induction at 96 h (CYP1A1 [3]): 604; fold induction at 96 h (CYP1A2 [4]): 7.3; Cmax [5]: 1600 ng/mL; Cmax [6]: 1380 ng/mL; AUC [7]: 23000 ng·h/mL; AUC [8]: 23100 ng·h/mL; AUC/dose (Rattus norvegicus [9]): 48 kg·min/L; AUC/dose (Rattus norvegicus [10]): 59 kg·min/L
Cc1c(-c2noc(-c3ccc(OC(C)C)c(C#N)c3)n2)ccc2c1CCN(C[C@@H](O)CO)CC2 | – | 2.36 | 8.4 | 126 | 1.7 | 1290 ng/mL | 1530 ng/mL | 20800 ng·h/mL | 26000 ng·h/mL | 65 kg·min/L | 83 kg·min/L | – | – | – | – | – | – | – | – | – | –
Cc1c(-c2nnc(-c3ccc(OC(C)C)c(C#N)c3)s2)ccc2c1CCN(C(CO)CO)C2 | – | 2.33 | 7.2 | 1.7 | 1 | 1750 ng/mL | 2320 ng/mL | 19100 ng·h/mL | 27800 ng·h/mL | 61 kg·min/L | 89 kg·min/L | – | – | – | – | – | – | – | – | – | –
CC(C)Nc1ncc(-c2nc(-c3ccc4c(c3)CCN(C(CO)CO)CC4)no2)cc1C#N | 67% | 2.63 | 8.1 | – | – | – | – | – | – | – | – | 8.1 h | 10.9 L/kg | 22 mL/min/kg | 100 | 2 | 1010 ng/mL | 1220 ng/mL | 15300 ng·h/mL | 21300 ng·h/mL | AUC/dose (Rattus norvegicus [29]): 38 kg·min/L; AUC/dose (Rattus norvegicus [30]): 55 kg·min/L
Cc1c(-c2noc(-c3cnc(NC(C)C)c(C#N)c3)n2)ccc2c1CCN(C(CO)CO)CC2 | – | 2.44 | 8.3 | – | – | – | – | – | – | – | – | – | – | – | 81 | 2 | 1140 ng/mL | 1350 ng/mL | 17000 ng·h/mL | 24900 ng·h/mL | AUC/dose (Rattus norvegicus [29]): 43 kg·min/L; AUC/dose (Rattus norvegicus [30]): 63 kg·min/L
Cc1c(-c2noc(-c3ccc(OC(C)C)c(C#N)c3)n2)ccc2c1OCCN(C(CO)CO)C2 | 69% | 2.86 | 6.3 | – | – | – | – | – | – | – | – | 1 h | 4 L/kg | 54 mL/min/kg | – | – | – | – | – | – | fold induction at 96 h (CYP1A1 [31]): 40; fold induction at 96 h (CYP1A2 [32]): 2; Cmax [33]: 870 ng/mL; Cmax [34]: 1140 ng/mL; AUC [35]: 8840 ng·h/mL; AUC [36]: 12600 ng·h/mL; AUC/dose (Rattus norvegicus [37]): 22 kg·min/L; AUC/dose (Rattus norvegicus [38]): 30 kg·min/L
